Screening data as filed in PubChem.
Rev-erbA mod: modulates human Rev-erb alpha binding to DNA | P20393 | Rev-erbα–FITC-DNA binding, fluorescence polarization, 90 min | activity, % at 10 µM | 0.79% of 370,000 active;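 active means activity above about 14%, limit read from the data; passing the limit was not always enough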
PG9 binder: PG9 antibody binding by small molecule; TR-FRET gp120-PG9 antibody binding; 0.43% of 360,000 active; inhibition, % at 6.7 µM; in the data active means inhibition above about 8.5%
NR2E3 ag-1: human photoreceptor-specific nuclear receptor agonism; Q9Y5X4; CHO-S Gal4-NCOR/VP16-NR2E3 two-hybrid, luciferase; inhibition of corepressor binding, % at 3.98 µM; 0.35% of 360,000 active;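 active means inhibition above the mean of all tested compounds plus 3 SD, cut at about 70% in these data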;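 further: higher means lower luciferase signal from less NR2E3 corepressor binding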
Target sequence (Q9Y5X4 whole entry, looked up, the tested form may be a part): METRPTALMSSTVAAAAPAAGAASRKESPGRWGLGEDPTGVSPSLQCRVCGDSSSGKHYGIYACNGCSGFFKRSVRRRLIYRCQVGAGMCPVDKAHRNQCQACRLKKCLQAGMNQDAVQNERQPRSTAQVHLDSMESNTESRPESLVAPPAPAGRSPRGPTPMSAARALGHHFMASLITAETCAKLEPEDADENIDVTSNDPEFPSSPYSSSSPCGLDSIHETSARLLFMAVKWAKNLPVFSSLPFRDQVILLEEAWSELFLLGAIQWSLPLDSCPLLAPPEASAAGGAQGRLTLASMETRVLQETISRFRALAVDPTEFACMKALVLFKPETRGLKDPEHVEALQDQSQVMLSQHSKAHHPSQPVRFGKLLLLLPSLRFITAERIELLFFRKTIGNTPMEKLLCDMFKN
NR2E3 ag-2: NR2E3 (human) agonism. Q9Y5X4. GST-NR2E3/biotin-RetCOR TR-FRET, 1536-well. inhibition of corepressor binding, % at 4.78 µM. 0.12% of 320,000 active;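 active means percent inhibition above the cutoff of mean plus 3 SD of all tested compounds, set per screening campaign, cut at about 20% in these data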
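System: GST-NR2E3 and biotin-RetCOR proteins; probe or stimulus: 7 nM biotin-RetCOR; doses: compound at 4.8 µM, single dose; schedule: Compound–protein incubation for 5 h at 4 °C; detection: time-resolved FRET; read-out: percent inhibition; controls: biotin wells as high control, 0.6% DMSO wells as low control; format: 1536-well plates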
NR2E3 ag confirm: confirmation of human NR2E3 agonists. inhibition, % at 3.98 µM. 51% of 2,300 active. shares compounds with NR2E3 ag-1. CHO-S mammalian two-hybrid NR2E3-NCOR, luciferase luminescence;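 active means average inhibition above a cutoff equal to the mean inhibition of all tested compounds plus one SD, cut at about 70% in these data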
VP16 counter: reduces GAL4-VP16 reporter signal in NR2E3 counterscreen; shares compounds with NR2E3 ag-1; CHO-S GAL4-VP16 luciferase reporter, luminescence; inhibition, % at 3.98 µM; 29% of 2,300 active;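 active means mean inhibition above a cutoff equal to the average over all tested compounds plus one standard deviation, cut at about 70% in these data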;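 further: luciferase from a UAS reporter driven by GAL4-VP16 transactivation; higher means less reporter light so more repression of VP16 activity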
Large screens that a line does not name were inactive (follow-up assays come after a bar, where shown); ! = not active in a repeat. In the library only some 1.4% were active in any assay of this set; here they are far more common.

COc1cccc(CNS(=O)(=O)c2cc3c(cc2Br)CC(C)N3C(C)=O)c1 (stereo unspecified)	none (no result: PG9 binder, NR2E3 ag-1, NR2E3 ag-2)
CCc1ccc(NCc2ccc(OC)c(Cn3ccnc3)c2)cc1	none | NR2E3 ag confirm inactive | VP16 counter inactive
C=CCn1c(SCC(=O)Nc2cc(C)on2)nc2sc3c(c2c1=O)CCCC3	none
Cc1cnc(NC(=O)C2CC(=O)N(c3ccc4c(c3)OCCO4)C2)s1 (stereo unspecified)	none (no result: NR2E3 ag-2) | NR2E3 ag confirm 75 | VP16 counter inactive
OCCCCCNc1ncnc2ccccc12	NR2E3 ag-1 79 | NR2E3 ag confirm inactive | VP16 counter inactive
COc1ccc(S(=O)(=O)N2CCCCC2)cc1NC(=S)Nc1ccccc1	NR2E3 ag-1 91 | NR2E3 ag confirm 86 | VP16 counter inactive
Cc1ccc(Nc2c(-c3ccccn3)nc3cccc(C)n23)cc1	NR2E3 ag-1 96 | NR2E3 ag confirm 97 | VP16 counter 83
Cc1ccc2nc(NC(=O)COC(=O)CSc3nc(C)cc(C)n3)sc2c1	none
Cc1ccc(-c2c(NC(=O)C3CC3)nc3ncccn23)cc1	none (no result: PG9 binder, NR2E3 ag-1, NR2E3 ag-2)
COc1ccc(S(=O)(=O)N2CCCCC2)cc1NC(=S)Nc1cccc(Cl)c1C	NR2E3 ag-1 80 | NR2E3 ag confirm 89 | VP16 counter inactive
O=C(OCCC12CC3CC(CC(C3)C1)C2)c1ccc(NCc2cc(O)ccc2O)cc1	none (no result: NR2E3 ag-2)
Cn1c2ccccc2c(=O)c2cc(C#Cc3ccccn3)ccc21	none
CC1(C)CC(=O)C2=C(C1)c1c(ccc3ccccc13)NC2c1cc([N+](=O)[O-])cc([N+](=O)[O-])c1O (stereo unspecified)	none | NR2E3 ag confirm 98 | VP16 counter inactive
C=CS(=O)(=O)c1ccc(Oc2ccc(S(=O)(=O)C=C)cc2)cc1	NR2E3 ag-1 91 | NR2E3 ag confirm inactive | VP16 counter inactive
CC(=O)Nc1ccc(NC(=O)CNC(=O)c2sc3ccccc3c2Cl)cc1	none
O=S(=O)(c1cccc(Br)c1)N1CCN(c2ccnc3cc(Cl)ccc23)CC1	none | NR2E3 ag confirm inactive | VP16 counter inactive
Cc1cc(N2CCC(C)CC2)nc(-n2nc(C)cc2C)n1	NR2E3 ag-1 94 | NR2E3 ag confirm inactive | VP16 counter inactive
COc1cc2ncnc(NCc3ccccc3)c2cc1OC	none
Cc1ccc(CNS(=O)(=O)c2ccc3c(c2)NC(=O)C(C)S3)cc1 (stereo unspecified)	none | NR2E3 ag confirm inactive | VP16 counter inactive
CC(Nc1ncnc2sccc12)c1ccccc1 (stereo unspecified)	NR2E3 ag-1 106 | NR2E3 ag confirm 97 | VP16 counter 86
Cc1ccc(-c2nc(CSCC(=O)N3CCN(c4ccccn4)CC3)c(C)o2)cc1	NR2E3 ag-1 83 | NR2E3 ag confirm 87 | VP16 counter 76
C[C@H]1COc2cccc(N3CCSCC3)c2S(=O)(=O)N1C	none (no result: PG9 binder, NR2E3 ag-1, NR2E3 ag-2)
COc1ccc(NS(=O)(=O)c2cccc(C(=O)N3CCN(Cc4ccc5c(c4)OCO5)CC3)c2)cc1	none
CCC(Cc1ccccc1)NS(=O)(=O)c1ccc2c(c1)NC(=O)C(C)S2 (stereo unspecified)	none | NR2E3 ag confirm inactive | VP16 counter inactive
COc1ccc(NC(=O)/C(C#N)=C/c2ccc(Br)o2)cc1	none
Cc1nc2cc(NCc3nc4ccccc4n3Cc3ccccc3)ccc2n1C	none | NR2E3 ag confirm inactive | VP16 counter inactive
COc1ccc(C)cc1NC(=O)COC(=O)c1ccc2c(c1)OCCO2	none
COc1ccc(NS(=O)(=O)CC(C)C)c(OC)c1	none
O=C(c1cc(F)cc(F)c1)N1CCCC(c2nc(-c3cccs3)no2)C1 (stereo unspecified)	none (no result: PG9 binder, NR2E3 ag-1, NR2E3 ag-2)
Cc1cc([N+](=O)[O-])ccc1NC(=O)c1sc2ncn(CC(=O)N3CCOCC3)c(=O)c2c1C	none
COc1cnc(-c2ccccn2)nc1Oc1ccccc1	none | NR2E3 ag confirm inactive | VP16 counter inactive
COc1cccc(-c2cc(=O)c3cc(NC(=O)c4ccc(Cl)cc4)ccc3[nH]2)c1	none
Cc1ccc2nc(C(F)(F)F)c(C#N)c(N)c2c1	NR2E3 ag-1 75 | NR2E3 ag confirm inactive | VP16 counter inactive
CC1CCCCC1NC(=O)COC(=O)c1ccc2ccccc2n1 (stereo unspecified)	none
O=C(COC(=O)c1cc(-c2cccnc2)nc2ccccc12)Nc1ccc(F)cc1F	none
Cc1cc(SCCC(=O)O)nc2ccccc12	none
CNC(=S)N/N=C/c1cc(Br)cc(Br)c1O	NR2E3 ag-1 89 | NR2E3 ag confirm inactive | VP16 counter inactive
COc1ccc(OC)c(-c2csc(NC(=O)Cc3cc(OC)c(OC)c(OC)c3)n2)c1	none | NR2E3 ag confirm inactive | VP16 counter inactive
C[C@H]1[C@@H](NC(=O)/C=C/c2ccccc2)CC[C@@]23CCCN2C(=O)CCC[C@@H]13	none (no result: PG9 binder, NR2E3 ag-1, NR2E3 ag-2)
CC(C(=O)Nc1ccccc1)c1ccc(-c2ccccc2)c(F)c1 (stereo unspecified)	NR2E3 ag-1 74 (no result: Rev-erbA mod, PG9 binder) | NR2E3 ag confirm inactive | VP16 counter inactive
COC1=C[C@H](C(=O)N[C@H]2CCCC[C@@H]2NC(C)=O)[C@@]2(C)Cc3ccccc3[C@H]2CC1=O	none (no result: PG9 binder, NR2E3 ag-1, NR2E3 ag-2)
COC(=O)c1ccc2nc(NC(=O)C(C)C)sc2c1	none
CCn1c(Cl)c(C=O)s/c1=N\S(=O)(=O)c1ccccc1	none | NR2E3 ag confirm inactive | VP16 counter inactive
CCC(=O)N1CCCc2cc(S(=O)(=O)N3CCN(c4ncccn4)CC3)ccc21	none
Nc1[nH]c(C(=O)c2ccc(Br)cc2)c(-c2ccc(Br)cc2)c1C(=O)N1CCCCC1	none (no result: PG9 binder, NR2E3 ag-1, NR2E3 ag-2)
COc1cccc(N2CCN(C(=O)c3ccc(CS(=O)c4ccccc4Cl)o3)CC2)c1 (stereo unspecified)	none | NR2E3 ag confirm inactive | VP16 counter inactive
CCC(=O)N1CCCc2cc(S(=O)(=O)N3CCN(c4ccccn4)CC3)ccc21	none | NR2E3 ag confirm 93 | VP16 counter inactive
CS(=O)(=O)N1CCCC(c2nc(-c3ccc(S(=O)(=O)NCc4ccccc4)cc3)no2)C1 (stereo unspecified)	none (no result: PG9 binder) | NR2E3 ag confirm 73 | VP16 counter inactive
O=S(=O)(Nc1nc(-c2ccccc2)cs1)c1cccc(C(F)(F)F)c1	NR2E3 ag-1 71 | NR2E3 ag confirm 88 | VP16 counter 76
COc1ccccc1/C=N\NC(=O)c1cccc(S(=O)(=O)N(C)C)c1	none (no result: PG9 binder, NR2E3 ag-1, NR2E3 ag-2)
Cc1cc(C(=O)COc2cccnc2[N+](=O)[O-])c(C)n1Cc1ccco1	none
